Compound activity deposited in PubChem BioAssay by several laboratories.
A selection: hits, their analogues and other compounds. The true share with any hit is near 1%.
PKA-R2B activ – activates the human PKA-R2B holoenzyme complex. activation, % at 11.4 µM. P22694+P31323. 340,000 tested, 0.079% active. PKA-R2B holoenzyme dissociation, Cy5-IP20 fluorescence polarization; R2B truncated from residue 108, S112A mutant; 0% DMSO only, 100% 113 µM cGMP;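 active = activation above a cutoff set at the mean over all compounds plus 3 SD, cut at about 18% in these data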;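 also: higher means more holoenzyme dissociation and a rise in polarization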
Neddylation inh – inhibitors of human cullin neddylation | P61081+Q13564 | TR-FRET cullin neddylation, biochemical | inhibition, % at 25 µM | 360,000 tested, 0.58% active; in the data active = inhibition above about 36%
Target sequence (P61081 whole entry, looked up): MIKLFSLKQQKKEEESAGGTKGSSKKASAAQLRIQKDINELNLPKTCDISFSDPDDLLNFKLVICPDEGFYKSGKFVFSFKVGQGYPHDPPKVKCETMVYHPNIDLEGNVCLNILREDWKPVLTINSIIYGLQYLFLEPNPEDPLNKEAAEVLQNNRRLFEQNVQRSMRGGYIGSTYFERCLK
Target sequence (Q13564 whole entry, looked up): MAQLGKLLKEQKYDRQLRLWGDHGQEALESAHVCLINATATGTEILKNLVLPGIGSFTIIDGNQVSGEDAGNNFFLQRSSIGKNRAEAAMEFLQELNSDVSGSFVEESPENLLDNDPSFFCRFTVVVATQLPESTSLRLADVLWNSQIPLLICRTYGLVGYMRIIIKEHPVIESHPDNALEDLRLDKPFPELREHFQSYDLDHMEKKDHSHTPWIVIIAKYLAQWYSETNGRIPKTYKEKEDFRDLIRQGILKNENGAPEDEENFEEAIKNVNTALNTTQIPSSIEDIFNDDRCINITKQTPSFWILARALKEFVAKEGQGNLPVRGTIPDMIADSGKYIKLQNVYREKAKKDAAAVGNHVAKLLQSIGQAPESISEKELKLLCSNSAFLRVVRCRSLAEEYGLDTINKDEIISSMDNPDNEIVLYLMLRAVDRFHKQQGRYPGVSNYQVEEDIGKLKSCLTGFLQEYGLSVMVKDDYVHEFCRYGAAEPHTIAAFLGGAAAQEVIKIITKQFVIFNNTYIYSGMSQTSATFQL
Tn7 DDE FP – disrupts Tn7 cyclic peptide binding to fibrin D-Dimer-E complex; FP displacement of FITC-Tn7 peptide from fibrin DD(E); 0% = median of compound wells per plate; inhibition, % at 8.3 µM; P02675; 370,000 tested, 0.13% active; AID 720508;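 active = inhibition above the mean of compounds falling within the control limits plus 3 SD of them, cut at about 14% in these data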
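assay system = human clot-derived fibrin DD(E) complex | quantity = Fibrin-DD(E) at 2 µM final | timing = 10 min preincubation, 3 h with tracer, room temperature | signal = fluorescence polarization | measure = percent inhibition | benchmarks = high control wells with 10 µM unlabelled Aha-Tn7 peptide (full inhibition) | replicates = singlicate testing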
PKA-R1A act – activators of PKA-R1A complex | AID 504707 | PKA-R1A dissociation, Cy5-IP20 fluorescence polarization; scaled: DMSO 0%, 113 µM cGMP 100% | P00514+P68181 | activation, % at 11.4 µM | 340,000 tested, 0.083% active;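 active = percent activation above the mean of all tested compounds plus 3 SD, cut at about 19% in these data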;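 also: higher means more PKAc released from R1A so a rise in polarization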
Tn6 DDE FP – inhibitors of Tn6 peptide binding to human fibrin DD(E); inhibition, % at 8.3 µM; 370,000 tested, 0.21% active; AID 720509; Fibrin DD(E) TRITC-Tn6 fluorescence polarization displacement; P02675;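 active = inhibition above a per-campaign cutoff: mean of compounds within control limits plus 3 SD, cut at about 15% in these data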
DDE Tn7 confirm – confirmation of inhibitors of Tn7 binding to human fibrin DD(E). shares compounds with Tn7 DDE FP. 460 tested, 5% active. inhibition, % at 8.3 µM. FP displacement of TRITC-Tn7 peptide from DD(E); 0% set at plate's compound-well median;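 active = inhibition above the campaign cutoff, the mean of compounds within control limits plus 3 SD, cut at about 14% in these data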;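 also: displacers lower polarization since freed probe rises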
DDE Tn7 FP ctr – counter-screen hit for Tn7 peptide-fibrin DD(E) binding disruption. TRITC-Tn7 probe displacement, fluorescence polarization. shares compounds with Tn7 DDE FP. inhibition, % at 8.3 µM. AID 720633. 460 tested, 3% active;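 active = inhibition above the cutoff, the mean of compounds lying between the control bounds plus 3 SD of those compounds, cut at about 17% in these data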
DDE Tn6 FP ctr – counter-screen for inhibitors of Tn6 peptide binding to fibrin DD(E); inhibition, % at 8.3 µM; AID 720621; 680 tested, 2% active; shares compounds with Tn6 DDE FP; TRITC-Tn6 fluorescence polarization displacement; 0% = median of compound wells, not DMSO;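 active = inhibition above the mean of test compounds lying between the control limits plus 3 SD of those, cut at about 14% in these data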
DDE Tn6 confirm – confirmation of inhibitors of Tn6 binding to human fibrin DD(E); shares compounds with Tn6 DDE FP; FP displacement of TRITC-Tn6 peptide from DD(E); 0% = per-plate median of test wells; inhibition, % at 8.3 µM; 680 tested, 10% active; AID 720631;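 active = inhibition above the mean of compounds lying within the control limits plus 3 SD, cut at about 16% in these data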
Large screens that a line does not name were inactive (follow-up assays come after a bar, where shown).

N=C1C(c2nc3ccccc3[nH]2)=C(O)CN1c1ccccc1	none
CCCN1C(=O)c2n[nH]c(C(C)C)c2C1c1cccc(C(F)(F)F)c1 (stereo unspecified)	none (no result: PKA-R2B activ, Neddylation inh, PKA-R1A act)
CC(C)(C)N(NC(=O)Nc1cccc(F)c1)C(=O)c1ccccc1Cl	none (no result: PKA-R2B activ, Neddylation inh, PKA-R1A act)
COc1cccc(C(=O)N[C@H](C(=O)N2CCC[C@H]2C(=O)NCc2ccccc2)C2CCCCC2)c1	none (no result: PKA-R2B activ, Neddylation inh, PKA-R1A act)
COc1ccc(Cn2ccc3ccc(-c4ccc5ccn(Cc6ccc(C#N)cc6)c5c4)cc32)cc1	none (no result: PKA-R2B activ, Neddylation inh, PKA-R1A act)
COc1ccc2oc(C(=O)OCC(=O)Nc3ccccc3)c(C)c2c1	none (not shown: Neddylation inh)
COc1ccc(S(=O)(=O)N2CCOCC2)cc1NC(=O)c1ccc(OC(F)F)cc1	Tn7 DDE FP 15 | DDE Tn7 confirm inactive | DDE Tn7 FP ctr inactive
C=CCNS(=O)(=O)c1ccc(OCC(=O)OC)cc1	Tn7 DDE FP 16 | DDE Tn7 confirm inactive | DDE Tn7 FP ctr inactive
COc1cc(NC(=O)C2CCCN(S(=O)(=O)c3ccc(C)c(C)c3)C2)cc(OC)c1 (stereo unspecified)	none (no result: PKA-R2B activ, Neddylation inh, PKA-R1A act)
COc1ccccc1N1CCN(CC(=O)c2c(C)[nH]c3ccccc23)CC1	Tn7 DDE FP 16 | DDE Tn7 confirm inactive | DDE Tn7 FP ctr inactive
CCc1ccc(C(=O)N2CCN(c3ccc(F)cc3)CC2)s1	Tn7 DDE FP 16 | DDE Tn7 confirm inactive | DDE Tn7 FP ctr inactive
COc1ccc(S(=O)(=O)N2CCN(CC(=O)NC(C)c3cccs3)CC2)cc1 (stereo unspecified)	none
COc1ccc(-c2cn3c(C)c(C(=O)Nc4cccc(NC(C)=O)c4)sc3n2)cc1	Tn7 DDE FP 14 | DDE Tn7 confirm inactive | DDE Tn7 FP ctr inactive
COc1ccc(S(=O)(=O)N2CCOCC2)cc1NC(=O)CCOc1ccc(C(C)(C)C)cc1	Tn7 DDE FP 15 | DDE Tn7 confirm inactive | DDE Tn7 FP ctr inactive
COC(=O)c1c(C)[nH]c(C(=O)COc2ccc3ccc(=O)oc3c2)c1C	none
CC(C)C(=O)N1CCC(Oc2cccnc2)CC1	none (no result: PKA-R2B activ, Neddylation inh, PKA-R1A act)
COc1ccc(N=Nc2nc3cc(Br)c(Br)cc3n2C)c(OC)c1	Tn7 DDE FP 28 | DDE Tn7 confirm inactive | DDE Tn7 FP ctr inactive
CC(C)C(=O)Nc1nnc(COc2ccc(Cl)cc2)s1	Tn7 DDE FP 14 | DDE Tn7 confirm inactive | DDE Tn7 FP ctr inactive
N#Cc1cc(-c2cccc(Cl)c2)c[nH]c1=O	none
O=C(NNC(=O)c1cc(-c2ccccc2)nc2ccccc12)c1csc(N2CCOCC2)n1	Tn7 DDE FP 15 | DDE Tn7 confirm inactive | DDE Tn7 FP ctr inactive
CCNC(=O)C1CCCN(C(=O)Cc2cccs2)CC1 (stereo unspecified)	Tn7 DDE FP 15, Tn6 DDE FP 18 (no result: PKA-R2B activ, PKA-R1A act) | DDE Tn7 confirm inactive | DDE Tn7 FP ctr inactive | DDE Tn6 FP ctr inactive | DDE Tn6 confirm inactive
O=C(COC(=O)/C=C/c1cccc(F)c1)Nc1cccc(S(=O)(=O)NC2=NCCCCC2)c1	none
C#CCCC(=O)Nc1sc2c(c1-c1nc3ccccc3s1)CCN(C(C)C)C2	Tn7 DDE FP 16 (no result: PKA-R2B activ, Neddylation inh, PKA-R1A act) | DDE Tn7 confirm 14 | DDE Tn7 FP ctr inactive
O=c1oc2cc(O)ccc2cc1-c1nc2ccccc2o1	Tn7 DDE FP 38 (no result: PKA-R2B activ, PKA-R1A act) | DDE Tn7 confirm 14 | DDE Tn7 FP ctr inactive
CCCC[C@H]1C2CC(OC(=O)NCc3ccc(Cl)cc3)C(C2)[C@H]2CCCCN21 (stereo partly specified)	none (no result: PKA-R2B activ, Neddylation inh, PKA-R1A act)
CN1C(CCl)Nc2cc(Cl)c(S(N)(=O)=O)cc2S1(=O)=O (stereo unspecified)	none
CCC1CCCCN1CCCNC(=O)c1ccc2c(=O)n(CCOC)c(=O)[nH]c2c1 (stereo unspecified)	none
CCOc1ccc(NC(=O)CCN2CCCCC2)cc1	Tn7 DDE FP 16 | DDE Tn7 confirm inactive | DDE Tn7 FP ctr inactive
COc1ccc(S(=O)(=O)N2CCN(CC(=O)NCCc3cccs3)CC2)cc1	Tn7 DDE FP 15 | DDE Tn7 confirm inactive | DDE Tn7 FP ctr inactive
O=C(NCc1ccco1)O[C@@H]1CC[C@@]23CCCN2C(=O)CCC[C@H]3C1	none (no result: PKA-R2B activ, Neddylation inh, PKA-R1A act)
Cc1ccc(C(NC(=O)N2CCCCC2)=C(Cl)Cl)cc1F	Tn7 DDE FP 15 | DDE Tn7 confirm inactive | DDE Tn7 FP ctr inactive
CCCCN1C=C(C(=O)c2ccccc2)C(=O)CC1	none
Cc1sc(NC(=O)c2ccco2)c(C(c2ccncc2)N2CCOCC2)c1C (stereo unspecified)	none
CCOC(=O)c1c(-c2ccccc2)oc2ccc(O)c(CN3CCCC3)c12	Tn7 DDE FP 15 | DDE Tn7 confirm inactive | DDE Tn7 FP ctr inactive
COc1ccccc1C(=O)NCC(=O)OCC(=O)Nc1ccc2[nH]c(=O)[nH]c2c1	Tn7 DDE FP 15 | DDE Tn7 confirm inactive | DDE Tn7 FP ctr inactive
c1ccc2c(c1)ccc1nnc(SCc3ccc4c(c3)OCCO4)n12	none
O=C(CCNC(=O)c1ccccc1)N/N=C/c1ccc([N+](=O)[O-])cc1	none
Cc1cc2nc3c(=O)[nH]c(=O)[nH]c3nc2c([N+](=O)[O-])c1N	Tn7 DDE FP 31 | DDE Tn7 confirm inactive | DDE Tn7 FP ctr inactive
CCOc1cc(NC(=O)c2ccco2)c(OCC)cc1NC(=O)c1ccco1	none (not shown: Neddylation inh)
O=C(Nc1cccnc1)c1ccc([N+](=O)[O-])cc1Cl	Tn7 DDE FP 16 | DDE Tn7 confirm inactive | DDE Tn7 FP ctr inactive
O=C(CP(=O)(c1ccccc1)c1ccccc1)Nn1cnnc1	Tn7 DDE FP 17 | DDE Tn7 confirm inactive | DDE Tn7 FP ctr inactive
CCOc1ccc2oc(C(=O)OCC(=O)NCc3ccc(OC)cc3)c(C)c2c1	none
N#CC(C#N)=C1NC2(CCCCC2)Cc2ccccc21	none
COc1cccc(NC(=O)C(c2ccccc2)N2CCN(CC(=O)N3CCOCC3)CC2)c1 (stereo unspecified)	Tn7 DDE FP 15 | DDE Tn7 confirm inactive | DDE Tn7 FP ctr inactive
CCCCCCn1c(=O)[nH]c2nc3cc(N)c(C)cc3nc2c1=O	Tn7 DDE FP 30 | DDE Tn7 confirm inactive | DDE Tn7 FP ctr inactive
